Assay results published in ChEMBL document CHEMBL4219161, “New phenylaniline derivatives as modulators of amyloid protein precursor metabolism” (Bioorg Med Chem, 2018).
pIC50: −log10 of the molar value.

system: not listed separately; experiment: Cytotoxicity against human SH-SY5Y cells after 72 hrs by MTT assay; format: cell-based
How it was run: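 SH-SY5Y cells grown in DMEM with 10% heat-inactivated FBS, 2 mM L-glutamine, non-essential amino acids and penicillin/streptomycin at 37 °C, 5% CO2. Cells were exposed to compounds at 100, 50, 10, 5, 1, 0.5, 0.1 and 0.05 µM, in under 0.1% DMSO, for 72 h. Growth was read by colorimetric MTT; CC50 taken as the concentration causing 50% cell death.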

Compound	CC50 at 72 h [µM]
CN(C)CCNCc1cc(NC(=O)CN2CCCCC2)cc(Nc2ccnc3cc(Cl)ccc23)c1	15
CCN(CC)Cc1cc(NC(=O)CN2CCCCC2)cc(Nc2ccnc3cc(Cl)ccc23)c1	4
c1ccc(Nc2cc(CNCCN3CCCCC3)cc(CNCCN3CCCCC3)c2)c(CN2CCOCC2)c1	77
CN(C)CCN(C)Cc1cc(NC(=O)CN2CCCCC2)cc(Nc2ccnc3cc(Cl)ccc23)c1	4
CN1CCN(Cc2ccccc2-c2cc(CNCCN3CCCCC3)cc(CNCCN3CCCCC3)c2)CC1	> 100
CCN(CC)Cc1cccc(Nc2ccnc3cc(Cl)ccc23)c1	12
Clc1ccc2c(Nc3cc(CN4CCOCC4)cc(NCCN4CCCCC4)c3)ccnc2c1	10
CN1CCN(Cc2ccccc2Nc2cc(C(=O)NCCN3CCCCC3)cc(C(=O)NCCN3CCCCC3)c2)CC1	> 100
CN1CCN(c2cc(Nc3ccnc4cc(Cl)ccc34)cc(N3CCN(C)CC3)c2)CC1	> 15
CCN(CC)Cc1cc(NCCN2CCCCC2)cc(Nc2ccnc3cc(Cl)ccc23)c1	15
O=C(NCCN1CCCCC1)c1cc(C(=O)NCCN2CCCCC2)cc(-c2ccccc2CN2CCOCC2)c1	> 100
CN(C)Cc1ccccc1-c1cc(C(=O)NCCN2CCCCC2)cc(C(=O)NCCN2CCCCC2)c1	> 100
CN1CCN(Cc2ccccc2-c2cc(C(=O)NCCN3CCCCC3)cc(C(=O)NCCN3CCCCC3)c2)CC1	> 100
CN1CCN(Cc2ccccc2Nc2cc(CNCCN3CCCCC3)cc(CNCCN3CCCCC3)c2)CC1	> 100

target: T1, Amyloid-beta precursor protein (Homo sapiens, UniProt P05067); experiment: Modulation of human wild-type APP695 expressed in SH-SY5Y cells assessed as inhibition of amyloid beta (1 to 40 residues) production measured after 24 hrs; format: cell-based
T1 sequence (P05067 whole entry, the tested form may be a part): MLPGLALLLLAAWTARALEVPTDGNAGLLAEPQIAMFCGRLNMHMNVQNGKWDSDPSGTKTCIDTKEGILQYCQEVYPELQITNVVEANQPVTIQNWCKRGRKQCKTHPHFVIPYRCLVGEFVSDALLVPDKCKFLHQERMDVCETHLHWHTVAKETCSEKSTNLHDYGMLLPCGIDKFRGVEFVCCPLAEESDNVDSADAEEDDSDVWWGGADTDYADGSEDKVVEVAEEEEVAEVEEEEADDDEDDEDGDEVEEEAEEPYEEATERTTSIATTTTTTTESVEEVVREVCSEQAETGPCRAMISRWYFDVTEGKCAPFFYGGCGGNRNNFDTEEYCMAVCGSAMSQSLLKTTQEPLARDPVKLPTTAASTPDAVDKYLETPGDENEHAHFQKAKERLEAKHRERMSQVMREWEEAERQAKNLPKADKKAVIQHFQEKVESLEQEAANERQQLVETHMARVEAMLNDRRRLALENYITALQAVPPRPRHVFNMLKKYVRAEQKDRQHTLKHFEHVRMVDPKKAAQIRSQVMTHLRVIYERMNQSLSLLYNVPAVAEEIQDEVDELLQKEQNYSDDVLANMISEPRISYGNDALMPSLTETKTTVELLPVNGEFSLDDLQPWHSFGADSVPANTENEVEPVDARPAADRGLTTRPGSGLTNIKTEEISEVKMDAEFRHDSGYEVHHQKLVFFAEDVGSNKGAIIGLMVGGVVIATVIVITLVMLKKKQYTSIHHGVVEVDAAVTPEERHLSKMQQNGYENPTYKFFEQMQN
How it was run: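 SY5Y-APPwt cells (stable human APP695 clone) were exposed to compound for 24 h. Conditioned medium was spun at 200×g, frozen at −80 °C and assayed by ELISA for Aβ1-40 or Aβ1-42, with samples in duplicate and experiments in triplicate. Values were normalised to untreated control set to 100%. IC50 is the concentration lowering secreted Aβ to 50% of basal; mean of ≥3 independent experiments.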

pIC50	Compound
5.70	CN(C)CCNCc1cc(NC(=O)CN2CCCCC2)cc(Nc2ccnc3cc(Cl)ccc23)c1
5.82	CCN(CC)Cc1cc(NC(=O)CN2CCCCC2)cc(Nc2ccnc3cc(Cl)ccc23)c1
5.18	c1ccc(Nc2cc(CNCCN3CCCCC3)cc(CNCCN3CCCCC3)c2)c(CN2CCOCC2)c1
5.77	CN(C)CCN(C)Cc1cc(NC(=O)CN2CCCCC2)cc(Nc2ccnc3cc(Cl)ccc23)c1
< 5.00	CN1CCN(Cc2ccccc2-c2cc(CNCCN3CCCCC3)cc(CNCCN3CCCCC3)c2)CC1
5.35	CCN(CC)Cc1cccc(Nc2ccnc3cc(Cl)ccc23)c1
5.60	Clc1ccc2c(Nc3cc(CN4CCOCC4)cc(NCCN4CCCCC4)c3)ccnc2c1
< 5.00	CN1CCN(Cc2ccccc2Nc2cc(C(=O)NCCN3CCCCC3)cc(C(=O)NCCN3CCCCC3)c2)CC1
5.64	CN1CCN(c2cc(Nc3ccnc4cc(Cl)ccc34)cc(N3CCN(C)CC3)c2)CC1
5.00	CCN(CC)Cc1cc(NCCN2CCCCC2)cc(Nc2ccnc3cc(Cl)ccc23)c1
< 5.00	O=C(NCCN1CCCCC1)c1cc(C(=O)NCCN2CCCCC2)cc(-c2ccccc2CN2CCOCC2)c1
< 5.00	CN(C)Cc1ccccc1-c1cc(C(=O)NCCN2CCCCC2)cc(C(=O)NCCN2CCCCC2)c1
< 5.00	CN1CCN(Cc2ccccc2-c2cc(C(=O)NCCN3CCCCC3)cc(C(=O)NCCN3CCCCC3)c2)CC1
< 5.00	CN1CCN(Cc2ccccc2Nc2cc(CNCCN3CCCCC3)cc(CNCCN3CCCCC3)c2)CC1

target: T1, Amyloid-beta precursor protein; experiment: Modulation of human wild-type APP695 expressed in SH-SY5Y cells assessed as increase in CTFalpha level at 3 uM measured after 24 hrs by Western blot analysis relative to chloroquine; format: cell-based
How it was run: (§1)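 SY5Y stably transfected with human APP695 (pcDNA3.1, G418-selected clone SY5Y-APPwt) was plated 24 h before treatment and exposed to compound for 24 h. Lysates were made in Laemmli buffer with protease inhibitors and sonicated. 20 µg protein/lane was run on 16% Tris-Tricine gel and blotted to PVDF. Blots were probed overnight at 4 °C with APP C-terminal (last 17 aa) rabbit antiserum 1:4000 and developed by chemiluminescence. Band area was quantified with H3 reprobe. Result is the fragment level ratio of compound to chloroquine, both at 3 µM; mean of ≥3 independent experiments.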

fold change (FC)	Compound
1.7	CN(C)CCNCc1cc(NC(=O)CN2CCCCC2)cc(Nc2ccnc3cc(Cl)ccc23)c1
1.6	CCN(CC)Cc1cc(NC(=O)CN2CCCCC2)cc(Nc2ccnc3cc(Cl)ccc23)c1
0.9	c1ccc(Nc2cc(CNCCN3CCCCC3)cc(CNCCN3CCCCC3)c2)c(CN2CCOCC2)c1
2.1	CN(C)CCN(C)Cc1cc(NC(=O)CN2CCCCC2)cc(Nc2ccnc3cc(Cl)ccc23)c1
0.6	CCN(CC)Cc1cccc(Nc2ccnc3cc(Cl)ccc23)c1
1.2	Clc1ccc2c(Nc3cc(CN4CCOCC4)cc(NCCN4CCCCC4)c3)ccnc2c1
1.4	CN1CCN(c2cc(Nc3ccnc4cc(Cl)ccc34)cc(N3CCN(C)CC3)c2)CC1
0.5	CCN(CC)Cc1cc(NCCN2CCCCC2)cc(Nc2ccnc3cc(Cl)ccc23)c1

target: T1, Amyloid-beta precursor protein; experiment: Modulation of human wild-type APP695 expressed in SH-SY5Y cells assessed as increase in AICD level at 3 uM measured after 24 hrs by Western blot analysis relative to chloroquine; format: cell-based; how it was run: as §1

fold change (FC)	Compound
2.3	CN(C)CCNCc1cc(NC(=O)CN2CCCCC2)cc(Nc2ccnc3cc(Cl)ccc23)c1
0.9	CCN(CC)Cc1cc(NC(=O)CN2CCCCC2)cc(Nc2ccnc3cc(Cl)ccc23)c1
1.3	c1ccc(Nc2cc(CNCCN3CCCCC3)cc(CNCCN3CCCCC3)c2)c(CN2CCOCC2)c1
3.4	CN(C)CCN(C)Cc1cc(NC(=O)CN2CCCCC2)cc(Nc2ccnc3cc(Cl)ccc23)c1
0.5	CCN(CC)Cc1cccc(Nc2ccnc3cc(Cl)ccc23)c1
1.2	Clc1ccc2c(Nc3cc(CN4CCOCC4)cc(NCCN4CCCCC4)c3)ccnc2c1
1.1	CN1CCN(c2cc(Nc3ccnc4cc(Cl)ccc34)cc(N3CCN(C)CC3)c2)CC1
0.4	CCN(CC)Cc1cc(NCCN2CCCCC2)cc(Nc2ccnc3cc(Cl)ccc23)c1
